From PubChem BioAssay
Shown are actives, neighbours in structure and some others; about 1.9% of the full set was active somewhere.
SR-BI uptake up – enhances SR-BI lipid uptake from DiI-HDL; CHO ldlA[mSR-BI] cells, DiI-HDL uptake fluorescence, 3 h; 100 = double the neutral-control signal; activation, % at 12.5 µM; 320,000 tested, 0.096% active; AID 504775;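 active = mean replicate activation of at least 60% and every replicate at or above 60%; inconclusive = mean or all-replicate condition met, but not both; inactive = mean below 60% and not all replicates reaching 60%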
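Test system: SR-BI-overexpressing, LDLR-lacking CHO cells; Also added: labelled HDL, 10 µg/mL; Measured by: bottom-read cell fluorescence after medium removal, ex 550/em 595 nm; Timing: 3 h uptake period with compound, 37 °C; Buffer or medium: F12, 0.5% BSA, 25 mM HEPES; Doses: single compound concentration, delivered by pin transfer.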
Rtt109 Vps75 – blocks Candida albicans Rtt109/Vps75 acetyltransferase activity. Q5AAJ8. 330,000 tested, 0.16% active. purified Rtt109/Vps75, ThioGlo CoA-SH fluorescence, 4 h. inhibition, % at 34.9 µM. AID 540336;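 active = inhibition of at least 50% in every replicate; inconclusive = best replicate reaches 50% inhibition but some replicates fall short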
Target sequence (Q5AAJ8 whole entry, looked up): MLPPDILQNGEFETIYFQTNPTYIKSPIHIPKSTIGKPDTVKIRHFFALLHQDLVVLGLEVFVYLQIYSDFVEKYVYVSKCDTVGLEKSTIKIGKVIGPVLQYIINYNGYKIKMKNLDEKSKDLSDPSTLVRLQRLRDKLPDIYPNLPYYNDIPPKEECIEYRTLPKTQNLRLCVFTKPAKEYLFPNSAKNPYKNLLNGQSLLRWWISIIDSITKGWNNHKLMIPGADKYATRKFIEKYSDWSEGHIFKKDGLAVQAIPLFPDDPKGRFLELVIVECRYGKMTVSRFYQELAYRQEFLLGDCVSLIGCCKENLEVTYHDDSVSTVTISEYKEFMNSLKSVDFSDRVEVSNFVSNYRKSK
SR-BI HDL uptake – inhibitors of mouse SR-BI mediated HDL lipid uptake; Q61009; AID 488896; 320,000 tested, 0.96% active; ldlA[mSR-BI] CHO cells, DiI-HDL uptake fluorescence, 3 h; inhibition, % at 12.5 µM;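 active = mean replicate inhibition of at least 70% and a set share of replicates each scoring 70 or more; inconclusive = meets just one of the two criteria; inactive = fails both criteria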
PglD inh – blocks C. jejuni PglD acetyltransferase activity; 360,000 tested, 0.098% active; inhibition, % at 12.5 µM; AID 602405; purified PglD enzyme, DTNB colorimetric CoA detection; in the data active = inhibition above about 16%, passing the limit was not always enough; inconclusive = no clear call, values can overlap the other calls
Env fusion inh – HIV envelope-mediated fusion inhibition | AID 651610 | inhibition, % at 12.3 µM | 360,000 tested, 1.1% active | HeLa-JRFL Env/CEM21 cell fusion, luciferase;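 active = mean replicate inhibition score of at least 50 and every replicate individually at or above 50; inconclusive = only one of the two criteria met; inactive = mean below 50 and not all replicates reaching 50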
Glyco luc inh – N-linked glycosylation inhibition; D54 ERlucT glycosylation luciferase reporter, 24 h; percent of 100 nM tunicamycin response; reporter increase, % at 12.5 µM; 360,000 tested, 0.23% active; AID 588692;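 active = mean luciferase reporter signal, scaled so untreated is 0 and the glycosylation-blocking control 100, at or above a set limit in every replicate; inconclusive = mean reaches the limit but not every replicate does; inactive = mean below the limit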;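 also: luciferase carries N-glycosylation sites so blocking glycosylation raises the light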
Of the large screens only hits and unclear results are named; the others gave an inactive call.

O=C(O)/C=C/c1ccccc1Oc1ccccc1	none (no result: PglD inh, Env fusion inh)
COc1ccc(OC)c(CN2CCN(C(=O)c3ccc(S(=O)(=O)Nc4ccccc4F)cc3)CC2)c1	none (no result: Env fusion inh)
CO[C@H]1CN(C)C(=O)c2cc(NC(=O)C3CCC3)ccc2OC[C@@H](C)N(Cc2ccc(F)cc2)C[C@@H]1C	none (no result: SR-BI uptake up, Rtt109 Vps75, SR-BI HDL uptake, Env fusion inh, Glyco luc inh)
COc1ccccc1CNC(=O)CC1C(=O)NCCN1C1Cc2ccccc2C1 (centres undefined)	none
COc1ccccc1CN1CCN(C(=O)c2cccc3ccccc23)CC1	none (no result: SR-BI uptake up, Rtt109 Vps75, SR-BI HDL uptake)
COc1ccc(NC(=O)N(C)C[C@H]2OCCCC[C@H](C)Oc3ccc(NC(=O)C4CCCCC4)cc3C(=O)N([C@@H](C)CO)C[C@H]2C)cc1	none (no result: SR-BI uptake up, Rtt109 Vps75, SR-BI HDL uptake, Glyco luc inh)
O=C(CSc1ccccc1C(=O)NCc1ccccc1)NC12CC3CC(CC(C3)C1)C2	Env fusion inh 75.6 (no result: PglD inh)
CO[C@H]1CN(C)C(=O)c2cc(NC(=O)Nc3ccccc3)ccc2OC[C@H](C)N(C(=O)CC2CC2)C[C@@H]1C	none (no result: SR-BI uptake up, Rtt109 Vps75, SR-BI HDL uptake, Glyco luc inh)
CCOc1cc(NC(=S)Nc2ccccc2)c(OCC)cc1NC(=O)c1ccccc1	SR-BI HDL uptake 81
C/C(=C\C(=O)c1ccccc1)NNC(=O)c1ccc(Cl)cc1	SR-BI HDL uptake 91
CC(C)[C@H](NC(=O)c1ccco1)C(=O)NCc1ccccc1	none (no result: SR-BI uptake up, SR-BI HDL uptake)
O=C(N/N=C/c1ccccc1F)c1cccc2ccccc12	none
CC[C@@]12C(=O)N(c3ccc(C)cc3)C(=O)N1[C@H](c1ccc(Br)cc1)[C@@H]1C(=O)N(C(C)(C)C)C(=O)[C@@H]12	Env fusion inh 86
C[C@H](CO)N1C[C@H](C)[C@@H](CN(C)S(=O)(=O)c2ccc(F)cc2)OCCCC[C@H](C)Oc2ccc(NC(=O)CCC(F)(F)F)cc2C1=O	none (no result: SR-BI uptake up, Rtt109 Vps75, SR-BI HDL uptake, Glyco luc inh)
O=C(N/N=C/c1ccccc1)c1cccc2ccccc12	none (no result: PglD inh)
CCOc1ccc(N2C(=O)Nc3ccccc3C2(O)C(=O)N2CCN(c3ccccn3)CC2)cc1 (centres undefined)	Glyco luc inh 27
CNC(=O)C[C@H]1CC[C@@H]2[C@@H](COc3ccc(NC(=O)c4ccccc4OC)cc3C(=O)N2C)O1	none (no result: SR-BI uptake up, Rtt109 Vps75, SR-BI HDL uptake, Glyco luc inh)
Clc1ccc(OCCOCCNCc2ccccc2)cc1Cl	Env fusion inh 55
COc1ccc(N2C(=O)N3[C@H](c4ccc(Br)cc4)[C@@H]4C(=O)N(C(C)(C)C)C(=O)[C@@H]4[C@]3(Cc3ccccc3)C2=O)cc1	none
COc1ccc2[nH]c(=O)c(CN(Cc3cccs3)S(=O)(=O)c3cccc4nsnc34)cc2c1	Env fusion inh 70
COc1cc(NC(=O)C(Cc2ccccc2)n2cccc2)cc(OC)c1 (centres undefined)	Rtt109 Vps75 52 (no result: SR-BI uptake up, SR-BI HDL uptake, PglD inh)
CCCN(CCC)C(=O)c1cc2c(=O)n3cccc(C)c3nc2s1	Env fusion inh 58
CC1CN(CCC(=O)Nc2ccc3c(c2)OCO3)CC(C)O1 (centres undefined)	SR-BI HDL uptake 80 (no result: Rtt109 Vps75, Env fusion inh)
Cc1ccc2nc(/C(C#N)=C/c3ccc(O)c(O)c3)[nH]c2c1	none
Cc1nc2ccc(NC(=O)c3ccc(Cl)c(S(=O)(=O)N(C)c4ccccc4)c3)cc2s1	Env fusion inh 74
CCN(CC)C(=O)c1ncn2c1C(=O)NC[C@@H]2C	Env fusion inh 117 (no result: SR-BI uptake up, Rtt109 Vps75, SR-BI HDL uptake, PglD inh, Glyco luc inh)
O=C(Nc1sc2c(c1C(=O)NCc1ccco1)CCCC2)c1ccc2c(c1)OCO2	SR-BI HDL uptake 82
O=C(NC1CCCC1)C(c1ccccc1)n1c(Cc2cc(F)cc(F)c2)nc2ccccc21 (centres undefined)	Env fusion inh 71 (no result: SR-BI uptake up, Rtt109 Vps75, SR-BI HDL uptake, PglD inh, Glyco luc inh)
COc1ccccc1S(=O)(=O)N[C@@H]1CC[C@H](CCNC(=O)C2CCOCC2)O[C@@H]1CO	none (no result: SR-BI uptake up, Rtt109 Vps75, SR-BI HDL uptake, Env fusion inh, Glyco luc inh)
C[C@H](CO)N1C[C@H](C)[C@H](CN(C)C(=O)Nc2ccc3c(c2)OCO3)Oc2ccc(NC(=O)Nc3ccc(C(F)(F)F)cc3)cc2CC1=O	none (no result: SR-BI uptake up, Rtt109 Vps75, SR-BI HDL uptake, Glyco luc inh)
NC(=O)c1ccc2c(=O)n3c(-c4cc(Cl)c(N)c(Cl)c4)csc3nc2c1	Glyco luc inh 29
Cc1c(C(=O)N2CCCCC2)sc(NC(=O)C2CC2)c1C#N	SR-BI uptake up 241 (no result: Rtt109 Vps75, Env fusion inh)
COc1ccc(S(=O)(=O)Nc2cccc3c2O[C@H](CN(C)CC2CCCCC2)[C@H](C)CN([C@H](C)CO)C3=O)cc1	none (no result: SR-BI uptake up, Rtt109 Vps75, SR-BI HDL uptake, PglD inh, Glyco luc inh)
COc1ccc(NC(=O)Nc2ccc3c(c2)C(=O)N([C@@H](C)CO)C[C@@H](C)[C@H](CN(C)C(=O)NC2CCCCC2)OCCCC[C@@H](C)O3)cc1	none (no result: SR-BI uptake up, Rtt109 Vps75, SR-BI HDL uptake, Glyco luc inh)
